An excerpt weighted towards active compounds, which were near 3.3% of everything screened.
LEDGF integ inh – blocks HIV-1 LEDGF/p75-dependent DNA integration | 370,000 tested, 0.64% active | TR-FRET IN-LEDGF/p75 DNA integration, Eu/Cy5 | inhibition, % at 3.7 µM;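 active = inhibition above the screen-wide mean plus 3 SD, cut at about 13% in these data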;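 note: signal is the Cy5 over europium emission ratio at 671 and 618 nm; 0% = plate median of compound wells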
SIAE primary – inhibitors of human sialic acid acetylesterase SIAE. Q9HAT2. SIAE FP-Rh probe binding, fluorescence polarization. inhibition, % at 9.66 µM. 370,000 tested, 0.69% active;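 active = inhibition above a cutoff: mean of compounds within the control limits plus 3 SD of those, cut at about 17% in these data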;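 note: 0% = plate median of compound wells and 100% = probe without SIAE protein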
Target sequence (Q9HAT2 whole entry, looked up): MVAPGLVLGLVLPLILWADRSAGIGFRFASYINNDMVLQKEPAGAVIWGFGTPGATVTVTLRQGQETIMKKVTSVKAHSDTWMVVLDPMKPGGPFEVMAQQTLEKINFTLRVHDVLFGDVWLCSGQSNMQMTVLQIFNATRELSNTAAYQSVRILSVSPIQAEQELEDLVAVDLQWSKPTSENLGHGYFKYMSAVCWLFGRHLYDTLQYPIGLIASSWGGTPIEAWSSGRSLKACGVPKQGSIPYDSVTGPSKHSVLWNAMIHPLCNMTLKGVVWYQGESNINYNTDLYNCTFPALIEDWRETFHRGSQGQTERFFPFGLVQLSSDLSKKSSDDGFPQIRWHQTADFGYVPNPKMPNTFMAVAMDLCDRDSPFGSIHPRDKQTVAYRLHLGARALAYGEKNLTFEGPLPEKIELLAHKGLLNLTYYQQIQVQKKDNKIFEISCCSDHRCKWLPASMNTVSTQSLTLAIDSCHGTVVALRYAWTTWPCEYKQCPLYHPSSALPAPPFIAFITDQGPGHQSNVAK
UHRF1 binding – UHRF1 methyl-DNA binding inhibition | inhibition, % at 4.4 µM | 370,000 tested, 0.75% active | UHRF1 binding to methylated oligo, TR-FRET; in the data active = inhibition above about 21%;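 note: UHRF1 SRA domain binding a hemimethylated CpG hairpin DNA probe; 0% = median of test compound wells and 100% = reference inhibitor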
PRMT1 inh – inhibitors of human PRMT1. Q99873. 370,000 tested, 1.3% active. inhibition, % at 2.79 µM. recombinant PRMT1, activity-based probe fluorescence polarization. AID 652257;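 active = inhibition above about 21% made by adding two undisclosed values, limit read from the data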
MBD2 DNA inh – MBD2-methylated oligo binding inhibition; TR-FRET, MBD2 binding to methylated oligonucleotide; inhibition, % at 4.4 µM; AID 686964; 370,000 tested, 0.31% active; in the data active = inhibition above about 13%
TDP2 absorb – blocks human TDP2 phosphodiesterase activity; O95551; recombinant TDP2, T5PNP hydrolysis, p-nitrophenol absorbance 415 nm; inhibition, % at 12.8 µM; 370,000 tested, 0.34% active;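 active = inhibition above the mean of all tested compounds plus 3 SD, set per campaign, cut at about 25% in these data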;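 note: 0% = DMSO with enzyme and 100% = buffer with substrate but no TDP2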
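Incubation: 2 h at 37 °C; Test system: recombinant human TDP2; Quantity: enzyme 120 nM; Read-out basis: percent inhibition; Medium: 50 mM Tris-HCl pH 7.5 with Mg2+, KCl, DTT, BSA; Repeats: single replicate; Compound: 12.8 µM single point, 1% DMSO; Signal: epi absorbance; Reagent: 5 mM T5PNP chromogenic substrate; Benchmarks: no-enzyme high, DMSO-plus-enzyme low.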
UHRF1 DNA bind – counter-screen for MBD2 inhibitors: human UHRF1 methylated DNA binding inhibitors. UHRF1 binding to methylated oligonucleotide, TR-FRET. shares compounds with MBD2 DNA inh. inhibition, % at 4.4 µM. 1,000 tested, 25% active; in the data active = inhibition above about 21%;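 note: UHRF1 SRA domain binding a labeled hemimethylated CpG hairpin DNA; 0% = vehicle only and 100% = reference inhibitor with vehicle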
MBD2 DBD conf – MBD2-DBD methyl-DNA binding inhibition, TR-FRET confirmation. shares compounds with MBD2 DNA inh. TR-FRET MBD2-DBD binding to methylated oligonucleotide. inhibition, % at 4.4 µM. 1,000 tested, 26% active. AID 720531
TDP2 inh conf – confirmation of human TDP2 inhibitors. 1,100 tested, 22% active. shares compounds with TDP2 absorb. AID 743263. inhibition, % at 12.8 µM. recombinant human TDP2, absorbance read-out; in the data active = inhibition above about 25%;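 note: 0% = vehicle with enzyme and 100% = no enzyme buffer only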
IN multimer up – counter-screen for LEDGF/p75 integration inhibitors: HIV-1 integrase multimerization activators; shares compounds with LEDGF integ inh; TR-FRET HIV-1 integrase multimerization, biochemical; activation, % at 7.7 µM; 2,000 tested, 17% active; AID 1053131; in the data active = activation above about 8.9%
TR-FRET interf – optically interferes with TR-FRET readout in LEDGF counter-screen; shares compounds with LEDGF integ inh; TR-FRET optical interference counterscreen, HIV-1 IN multimerization; inhibition, % at 7.7 µM; 2,000 tested, under 10 active; AID 1053135;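 active = inhibition above the mean over all tested compounds plus 3 SD, which no compound reached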;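 note: 0% = integrase with antibodies and DMSO and 100% = antibodies without integrase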
IN-LEDGF confirm – confirmation of HIV-1 LEDGF/p75-dependent integration inhibitors. shares compounds with LEDGF integ inh. TR-FRET LEDGF/p75-dependent HIV-1 integration, biochemical. inhibition, % at 3.7 µM. 2,000 tested, 36% active
* = called active by the depositor; i = inactive; . = no result shown. Cut-off read from the data, not from the text of the source, unless noted: active = inhibition above about 14%; inactive = the rest.

SMILES	LEDGF integ inh	SIAE primary	UHRF1 binding	PRMT1 inh	MBD2 DNA inh	TDP2 absorb	TDP2 inh conf	others
CC(C)OCCCNC(=O)c1c(N)n(CC2CCCO2)c2nc3ccccc3nc12 (stereo unspecified)	28.6*	0.2	10.1	3.5	5.6	82.5*	6.6	IN multimer up=0.2;TR-FRET interf=-1.2;IN-LEDGF confirm=7.5
CCCCCn1c(N)c(C(=O)NCc2cccs2)c2nc3ccccc3nc21	1.0	-5.3	-3.2	-3.2	-2.9	-10.3	.
COc1c2c(cc3c1OCO3)CCN(C)C2	-1.3	-6.1	1.2	3.2	4.3	0.3	.
O=C(NC1CCCCC1)N1Cc2ccc(Br)cc2-n2nncc2C1	-1.2	-3.3	-0.9	3.3	2.3	-5.3	.
O=c1[nH]c(=S)[nH]c(O)c1/C=C1/C=c2ccccc2=N1	-1.1	-6.1	-3.4	6.5	-5.8	4.3	.
CCCCn1c(NS(=O)(=O)c2ccc(C)cc2)c(C(=O)OCC)c2nc3ccccc3nc21	32.5*	2.6	13.2	2.4	-0.4	71.2*	36.2*	IN multimer up=1.1;TR-FRET interf=-3.9;IN-LEDGF confirm=10.5
Cc1ccc(-c2cc(-c3ccccc3)cc(-c3ccccc3)[n+]2-c2ccccc2C(=O)O)cc1	3.4	4.6	21.2*	1.6	18.7*	8.4	.	UHRF1 DNA bind=12.5;MBD2 DBD conf=28.1*
O=C(NCCN1CCC2(CC1)C(=O)NCN2c1ccccc1)c1ccccc1C(F)(F)F	-2.2	4.4	-4.3	0.8	3.8	6.7	.
COC(=O)C(O)(c1c(C)[nH]n(-c2ccccc2)c1=O)C(F)(F)F (stereo unspecified)	25.8*	1.3	-0.8	4.5	-8.4	26.7*	44.5*	IN multimer up=1.1;TR-FRET interf=-3.8;IN-LEDGF confirm=11.8
c1ccc2c(c1)-c1cccc3cccc-2c13	i	-1.9	0.2	-4.1	1.9	-12.2	.
CN1C2(C)c3ccccc3C1(c1ccccc1)c1ccccc12	3.8	-4.8	-1.4	-2.0	1.5	-0.4	.
COc1cc(C(c2c(C)[nH]n(-c3ccccc3)c2=O)c2c(C)[nH]n(-c3ccccc3)c2=O)cc(OC)c1OC	43.4*	7.9	18.2	1.2	14.4*	89.5*	56.0*	UHRF1 DNA bind=3.0;MBD2 DBD conf=2.1;IN multimer up=3.4;TR-FRET interf=-12.0;IN-LEDGF confirm=4.6
C[C@H](Cc1ccc(OCC(=O)O)cc1)NC[C@H](O)c1cccc(Cl)c1	3.3	4.5	-1.7	-3.7	-4.6	-1.9	.
COc1cc2c(cc1OC)-c1c(OC)c(OC)cc3c1C(C2)N(C)CC3 (stereo unspecified)	19.6*	3.4	34.4*	0.2	12.9	51.9*	59.9*	IN multimer up=2.4;TR-FRET interf=-8.2;IN-LEDGF confirm=11.0
Nc1c(Br)cc2c3c(cccc13)-c1ccccc1-2	6.4	3.5	12.1	7.4	6.5	63.7*	16.9
COc1cc2c(cc1OC)-c1c3c(cc4c1[C@@H](C2)N(C)CC4)OCO3	15.9*	6.2	49.8*	-2.1	46.1*	56.2*	52.1*	UHRF1 DNA bind=29.7*;MBD2 DBD conf=20.0*;IN multimer up=4.8;TR-FRET interf=-16.6;IN-LEDGF confirm=7.8
COP(=O)(OC)OC=C(Cl)Cl	-0.3	12.4	0.7	5.9	4.4	1.1	.
CCn1cc(C=C2C(=O)NC(=O)NC2=O)c2ccccc21	-1.0	-44.5	-8.1	10.0	0.8	27.5*	6.6
COc1ccc(OCC#CCN2CCCCCC2)cc1	0.2	7.4	7.4	-1.6	1.7	9.6	.
CC(C)C(CN1CCC(C)(c2cccc(O)c2)[C@@H](C)C1)NC(=O)C1Cc2ccc(O)cc2CN1 (stereo partly specified)	1.0	1.3	0.7	-2.1	-1.0	2.0	.
Cc1cccc2c1=NC(=O)/C(=C/c1c(O)[nH]c(=O)[nH]c1=O)C=2	0.6	6.7	-9.8	15.6	-6.0	31.8*	37.5*
Clc1ccc([C@H]2CC3CCC2N3)cn1 (stereo partly specified)	-2.5	-5.7	5.6	8.6	1.8	-9.1	.
CCOCCCn1c(N)c(C(=O)Nc2sc3c(c2C(=O)OC)CCCC3)c2nc3ccccc3nc21	31.5*	-12.8	13.8	1.7	13.9*	70.4*	1.2	UHRF1 DNA bind=5.9;MBD2 DBD conf=1.9;IN multimer up=1.9;TR-FRET interf=-9.7;IN-LEDGF confirm=-2.5
O=C(NC1CCCCC1)Oc1cc2oc(=O)sc2cc1Cl	0.4	2.5	6.0	85.5*	7.9	29.5*	12.4
O=c1[nH]c(=O)n(-c2cccc(F)c2)c(O)c1/C=C1\C=Nc2ccccc21	5.2	-92.9	22.2*	8.3	11.8	32.5*	13.7
SMILES	LEDGF integ inh	SIAE primary	UHRF1 binding	PRMT1 inh	MBD2 DNA inh	TDP2 absorb	TDP2 inh conf	others
O=C(CN1CCOCC1)c1ccc(Br)cc1	5.6	0.8	1.4	0.2	-6.0	10.9	.
COCCCn1c(N)c(C(=O)NCCC(C)C)c2nc3ccccc3nc21	7.9	-2.7	6.9	3.0	2.7	40.8*	0.5
O=c1[nH]cc(N(CCCl)CCCl)c(=O)[nH]1	4.8	-4.3	-5.4	-8.2	-3.0	0.4	.
COc1ccc(OCC#CCN2CCNCC2)cc1	2.5	1.4	-0.5	1.0	-1.9	31.3*	2.5
COC(=O)C(O)(c1c[nH]c2ccccc12)C(F)(F)F (stereo unspecified)	-1.5	7.8	-2.2	-1.2	0.4	6.1	.
CCC(=Nc1ccccc1N)c1c(O)[nH]c(=O)[nH]c1=O	1.4	-4.4	-6.8	0.8	-3.8	25.2*	13.0
O=C(CN1CCOCC1)c1cccc2ccccc12	1.9	4.0	1.7	4.5	-7.5	25.3*	16.2
Nc1c(C(=O)NCCCc2ccccc2)c2nc3ccccc3nc2n1Cc1cccs1	25.6*	3.8	10.4	1.4	1.2	59.9*	2.2	IN multimer up=-2.3;TR-FRET interf=8.1;IN-LEDGF confirm=-2.6
O=c1nc(/C=C/c2ccc(Cl)cc2Cl)cc(C(F)(F)F)[nH]1	2.3	-9.0	-0.2	2.0	-4.3	29.0*	17.8
CS(=O)(=O)N1Cc2cc(Br)ccc2-n2nncc2C1	1.1	0.3	-0.4	-8.7	-4.8	0.9	.
